Test results published in ChEMBL document CHEMBL4715736, “Identification of anticancer agents based on the thieno[2,3-b]pyridine and 1H-pyrazole molecular scaffolds” (2016).

What was measured:
Type in all cases: functional
MDA-MB-435 = experiment: Growth inhibition of human MDA-MB-435 cells assessed as cell growth at 0.01 uM incubated for 48 hrs by sulforhodamine B assay relative to control; conditions: read-out: Activity
UACC-257 = experiment: Growth inhibition of human UACC-257 cells assessed as cell growth at 0.01 uM incubated for 48 hrs by sulforhodamine B assay relative to control; conditions: read-out: Activity
ACHN [1] = experiment: Growth inhibition of human ACHN cells assessed as cell growth at 0.01 uM incubated for 48 hrs by sulforhodamine B assay relative to control; conditions: read-out: Activity
CAKI-1 = experiment: Growth inhibition of human CAKI-1 cells assessed as cell growth at 0.01 uM incubated for 48 hrs by sulforhodamine B assay relative to control; conditions: read-out: Activity
Procedure, shortened: (§1)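 NCI Developmental Therapeutics Program NCI60 panel. Compounds that were active in the 10 µM one-dose screen went on to dose–response testing. Growth at each concentration is expressed relative to untreated control (100%). GI50 (concentration giving 50% of maximal inhibition of proliferation) and TGI (concentration giving total growth inhibition) were derived from the curves.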

RXF 393 [2] = experiment: Growth inhibition of human RXF 393 cells assessed as cell growth at 0.01 uM incubated for 48 hrs by sulforhodamine B assay relative to control; conditions: read-out: Activity
BT-549 [3] = experiment: Growth inhibition of human BT-549 cells assessed as cell growth at 0.01 uM incubated for 48 hrs by sulforhodamine B assay relative to control; conditions: read-out: Activity
K562 = experiment: Growth inhibition of human K562 cells assessed as cell growth at 0.1 uM incubated for 48 hrs by sulforhodamine B assay relative to control; conditions: read-out: Activity
MOLT-4 = experiment: Growth inhibition of human MOLT-4 cells assessed as cell growth at 0.1 uM incubated for 48 hrs by sulforhodamine B assay relative to control; conditions: read-out: Activity
HOP-62 = experiment: Growth inhibition of human HOP-62 cells assessed as cell growth at 0.1 uM incubated for 48 hrs by sulforhodamine B assay relative to control; conditions: read-out: Activity
NCI-H322M = experiment: Growth inhibition of human NCI-H322M cells assessed as cell growth at 0.1 uM incubated for 48 hrs by sulforhodamine B assay relative to control; conditions: read-out: Activity
NCI-H460 = experiment: Growth inhibition of human NCI-H460 cells assessed as cell growth at 0.1 uM incubated for 48 hrs by sulforhodamine B assay relative to control; conditions: read-out: Activity
COLO 205 = experiment: Growth inhibition of human COLO 205 cells assessed as cell growth at 0.1 uM incubated for 48 hrs by sulforhodamine B assay relative to control; conditions: read-out: Activity; procedure, shortened: as §1
SF-539 = experiment: Growth inhibition of human SF-539 cells assessed as cell growth at 0.1 uM incubated for 48 hrs by sulforhodamine B assay relative to control; conditions: read-out: Activity
SNB-19 = experiment: Growth inhibition of human SNB-19 cells assessed as cell growth at 0.1 uM incubated for 48 hrs by sulforhodamine B assay relative to control; conditions: read-out: Activity
SNB-75 = experiment: Growth inhibition of human SNB-75 cells assessed as cell growth at 0.1 uM incubated for 48 hrs by sulforhodamine B assay relative to control; conditions: read-out: Activity
LOX IMVI = experiment: Growth inhibition of human LOX IMVI cells assessed as cell growth at 0.1 uM incubated for 48 hrs by sulforhodamine B assay relative to control; conditions: read-out: Activity
NCI/ADR-RES [4] = experiment: Growth inhibition of human NCI/ADR-RES cells assessed as cell growth at 0.1 uM incubated for 48 hrs by sulforhodamine B assay relative to control; conditions: read-out: Activity
786-0 = experiment: Growth inhibition of human 786-0 cells assessed as cell growth at 0.1 uM incubated for 48 hrs by sulforhodamine B assay relative to control; conditions: read-out: Activity; procedure, shortened: as §1
DU-145 = experiment: Growth inhibition of human DU-145 cells assessed as cell growth at 0.1 uM incubated for 48 hrs by sulforhodamine B assay relative to control; conditions: read-out: Activity; procedure, shortened: as §1
CCRF-CEM [5] = experiment: Growth inhibition of human CCRF-CEM cells assessed as cell growth at 1 uM incubated for 48 hrs by sulforhodamine B assay relative to control; conditions: read-out: Activity; procedure, shortened: as §1
HOP-92 = experiment: Growth inhibition of human HOP-92 cells assessed as cell growth at 1 uM incubated for 48 hrs by sulforhodamine B assay relative to control; conditions: read-out: Activity
SF-268 = experiment: Growth inhibition of human SF-268 cells assessed as cell growth at 1 uM incubated for 48 hrs by sulforhodamine B assay relative to control; conditions: read-out: Activity
Malme-3M = experiment: Growth inhibition of human Malme-3M cells assessed as cell growth at 1 uM incubated for 48 hrs by sulforhodamine B assay relative to control; conditions: read-out: Activity
OVCAR-4 [6] = experiment: Growth inhibition of human OVCAR-4 cells assessed as cell growth at 1 uM incubated for 48 hrs by sulforhodamine B assay relative to control; conditions: read-out: Activity
BT-549 [7] = experiment: Growth inhibition of human BT-549 cells assessed as cell growth at 1 uM incubated for 48 hrs by sulforhodamine B assay relative to control; conditions: read-out: Activity
RPMI-8226 [8] = experiment: Growth inhibition of human RPMI-8226 cells assessed as cell growth at 100 uM incubated for 48 hrs by sulforhodamine B assay relative to control; conditions: read-out: Activity
SK-MEL-2 = experiment: Growth inhibition of human SK-MEL-2 cells assessed as cell growth at 100 uM incubated for 48 hrs by sulforhodamine B assay relative to control; conditions: read-out: Activity
SK-MEL-28 = experiment: Growth inhibition of human SK-MEL-28 cells assessed as cell growth at 100 uM incubated for 48 hrs by sulforhodamine B assay relative to control; conditions: read-out: Activity
SK-MEL-5 = experiment: Growth inhibition of human SK-MEL-5 cells assessed as cell growth at 100 uM incubated for 48 hrs by sulforhodamine B assay relative to control; conditions: read-out: Activity
NCI/ADR-RES [9] = experiment: Growth inhibition of human NCI/ADR-RES cells assessed as cell growth at 100 uM incubated for 48 hrs by sulforhodamine B assay relative to control; conditions: read-out: Activity
Hs-578T = experiment: Growth inhibition of human Hs-578T cells assessed as cell growth at 100 uM incubated for 48 hrs by sulforhodamine B assay relative to control; conditions: read-out: Activity
CCRF-CEM [10] = experiment: Growth inhibition of human CCRF-CEM cells incubated for 48 hrs by sulforhodamine B assay; procedure, shortened: as §1
RPMI-8226 [11] = experiment: Growth inhibition of human RPMI-8226 cells incubated for 48 hrs by sulforhodamine B assay
Procedure, shortened: (§2)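 NCI DTP 60-line human tumour panel. Dose-response curves were run only for ligands active in the initial 10 µM screen. GI50 (concentration giving 50% of maximal inhibition of proliferation) and TGI (concentration giving total growth inhibition) were derived from these curves.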

OVCAR-4 [12] = experiment: Growth inhibition of human OVCAR-4 cells incubated for 48 hrs by sulforhodamine B assay; conditions: for CC50: read-out: LC50 (the source's name); procedure, shortened: as §2
ACHN [13] = experiment: Growth inhibition of human ACHN cells incubated for 48 hrs by sulforhodamine B assay; conditions: for CC50: read-out: LC50 (the source's name); procedure, shortened: as §1
RXF 393 [14] = experiment: Growth inhibition of human RXF 393 cells incubated for 48 hrs by sulforhodamine B assay; conditions: for CC50: read-out: LC50 (the source's name); procedure, shortened: as §2

## COc1cccc(NC(=O)c2sc3nc4c(cc3c2N)CN(Cc2ccccc2)CC4)c1
MDA-MB-435
  growth at 0.01 µM: 93%
UACC-257
  growth at 0.01 µM: 94%
ACHN [1]
  growth at 0.01 µM: 97%
CAKI-1
  growth at 0.01 µM: 87%
RXF 393 [2]
  growth at 0.01 µM: 97%
BT-549 [3]
  growth at 0.01 µM: 88%
K562
  growth at 0.1 µM: 101%
MOLT-4
  growth at 0.1 µM: 104%
HOP-62
  growth at 0.1 µM: 86%
NCI-H322M
  growth at 0.1 µM: 96%
NCI-H460
  growth at 0.1 µM: 101%
COLO 205
  growth at 0.1 µM: 98%
SF-539
  growth at 0.1 µM: 92%
SNB-19
  growth at 0.1 µM: 94%
SNB-75
  growth at 0.1 µM: 92%
LOX IMVI
  growth at 0.1 µM: 102%
NCI/ADR-RES [4]
  growth at 0.1 µM: 97%
786-0
  growth at 0.1 µM: 93%
DU-145
  growth at 0.1 µM: 104%
CCRF-CEM [5]
  growth at 1 µM: 82%
HOP-92
  growth at 1 µM: 64%
SF-268
  growth at 1 µM: 91%
Malme-3M
  growth at 1 µM: 57%
OVCAR-4 [6]
  growth at 1 µM: 78%
BT-549 [7]
  growth at 1 µM: 72%
RPMI-8226 [8]
  growth at 100 µM: 27%
SK-MEL-2
  growth at 100 µM: -28%
SK-MEL-28
  growth at 100 µM: -30%
SK-MEL-5
  growth at 100 µM: -34%
NCI/ADR-RES [9]
  growth at 100 µM: -26%
Hs-578T
  growth at 100 µM: -9%
CCRF-CEM [10]
  GI50: 29.5 µM
  LC50: > 100 µM
  TGI: > 100 µM
RPMI-8226 [11]
  GI50: 38.9 µM
  LC50: > 100 µM
  TGI: > 100 µM
OVCAR-4 [12]
  GI50: 2.68 µM
  TGI: 19.7 µM
  CC50: > 100 µM
ACHN [13]
  GI50: 3.46 µM
  TGI: 64.5 µM
  CC50: > 100 µM
RXF 393 [14]
  GI50: 2.71 µM
  TGI: 12.9 µM
  CC50: > 100 µM

## Cc1ccc(NC(=O)c2sc3nc4c(cc3c2N)C(=O)CCC4)cc1C
MDA-MB-435
  growth at 0.01 µM: 95%
UACC-257
  growth at 0.01 µM: 96%
ACHN [1]
  growth at 0.01 µM: 98%
CAKI-1
  growth at 0.01 µM: 96%
RXF 393 [2]
  growth at 0.01 µM: 87%
BT-549 [3]
  growth at 0.01 µM: 107%
K562
  growth at 0.1 µM: 118%
MOLT-4
  growth at 0.1 µM: 106%
HOP-62
  growth at 0.1 µM: 86%
NCI-H322M
  growth at 0.1 µM: 94%
NCI-H460
  growth at 0.1 µM: 102%
COLO 205
  growth at 0.1 µM: 98%
SF-539
  growth at 0.1 µM: 90%
SNB-19
  growth at 0.1 µM: 88%
SNB-75
  growth at 0.1 µM: 70%
LOX IMVI
  growth at 0.1 µM: 98%
NCI/ADR-RES [4]
  growth at 0.1 µM: 102%
786-0
  growth at 0.1 µM: 88%
DU-145
  growth at 0.1 µM: 101%
CCRF-CEM [5]
  growth at 1 µM: 7%
HOP-92
  growth at 1 µM: 29%
SF-268
  growth at 1 µM: 57%
Malme-3M
  growth at 1 µM: 24%
OVCAR-4 [6]
  growth at 1 µM: 42%
BT-549 [7]
  growth at 1 µM: 49%
RPMI-8226 [8]
  growth at 100 µM: -9%
SK-MEL-2
  growth at 100 µM: 18%
SK-MEL-28
  growth at 100 µM: 25%
SK-MEL-5
  growth at 100 µM: -57%
NCI/ADR-RES [9]
  growth at 100 µM: 4%
Hs-578T
  growth at 100 µM: 17%
CCRF-CEM [10]
  GI50: 0.334 µM
  LC50: > 100 µM
  TGI: ≥ 100 µM
RPMI-8226 [11]
  GI50: 1.43 µM
  LC50: > 100 µM
OVCAR-4 [12]
  GI50: 0.0201 µM
  TGI: > 100 µM
  CC50: > 100 µM
ACHN [13]
  GI50: 0.0239 µM
  TGI: > 100 µM
  CC50: > 100 µM
RXF 393 [14]
  GI50: 0.222 µM
  CC50: > 100 µM
